Source: paper PMC12144996 (Acta Pharmaceutica Sinica. B, 2025)
pEC50: −log10 of the molar value. Like-named read-outs stand apart in the source and are kept apart here.

What was measured:
[1] = test system: MHV-A59; assay type: in vivo, mouse hepatitis virus
[2] = test system: MHV-A59; test: Therapeutic treatment from 12 hpi in MHV-A59-infected BALB/c mice; assay type: in vivo, mouse hepatitis virus; conditions: 5 dpi; for Serum ALT and AST (liver injury markers): 50 mg/kg intragastric twice daily from 12 hpi, vs vehicle; for MHV replication in the lung (qRT-PCR and plaque assay): 500 mg/kg intragastric twice daily from 12 hpi
How it was run: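 BALB/c mice were infected intranasally with 4×10^5 PFU MHV-A59. At 5 dpi, lung and liver were assayed by qRT-PCR and L2-cell plaque assay. Orbital blood was clotted at room temperature and the serum run in ALT/AST kits.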

[3] = test system: HCoV-OC43; test: Anti-human coronavirus activity, viral RNA by qRT-PCR, HCoV-OC43 in HCT-8 cells; assay type: cell-based; conditions: Betacoronavirus 1, OC43, HCT-8, read-out: EC50 for HCoV-OC43
[4] = test system: HCoV-229E; test: microbe, parasite or virus in culture; assay type: cell-based; conditions: Human coronavirus 229E, Huh-7, read-out: EC50 for HCoV-229E
[5] = test system: HCoV-NL63; assay type: cell-based; conditions: Human coronavirus NL63, LLC-MK2, read-out: EC50 for HCoV-NL63
[6] = test system: MHV; test: Anti-animal coronavirus activity, viral load by qRT-PCR, MHV in L2 cells; assay type: cell-based, mouse hepatitis virus; conditions: Murine coronavirus, 48 h, read-out: EC50 for MHV
How it was run: (§1)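 Cells seeded in 48-well plates and grown 24 h to about 90% confluence, then washed three times with serum-free medium. Infected at MOI 0.01 for 1 h at 37 °C, then given medium with test compound dilutions or DMSO. After 48 h at 37 °C, cells and supernatants were harvested for viral load by qRT-PCR. EC50 taken from the dose–response curve; mean ± SEM.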

[7] = test system: PEDV; test: Anti-animal coronavirus activity, viral load by qRT-PCR, PEDV in Vero E6 cells; assay type: cell-based; conditions: Porcine epidemic diarrhea virus, Vero C1008, 48 h, read-out: EC50 for PEDV
How it was run: as §1

[8] = test system: TGEV; test: Anti-animal coronavirus activity, viral load by qRT-PCR, TGEV in ST cells; assay type: cell-based, transmissible gastroenteritis virus; conditions: Alphacoronavirus 1, 48 h, read-out: EC50 for TGEV
How it was run: as §1

[9] = test system: MHV-A59; test: Prophylactic ATV006 in MHV-A59-infected BALB/c mice, liver; assay type: in vivo, mouse hepatitis virus
[10] = test system: MHV-A59; test: Prophylactic ATV006 in intranasally MHV-A59-infected BALB/c mice, lung; assay type: in vivo, mouse hepatitis virus; conditions: 3 dpi
How it was run: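 BALB/c mice were inoculated intranasally with 4×10^5 PFU MHV-A59 under mild isoflurane anaesthesia. They received vehicle (n = 6) or test compound at 500, 250, 100 or 50 mg/kg intragastric twice daily as prophylaxis (n = 5). Lungs were taken at 3 dpi for qRT-PCR and for plaque assay on L2 cells (methyl cellulose overlay, crystal violet). Lung sections were zinc formalin-fixed, 4 μm, H&E stained.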

[11] = test system: MHV-A59; test: Delayed therapeutic treatment; assay type: in vivo, mouse hepatitis virus; conditions: 5 dpi; for Viral replication in the lung (qRT-PCR): start 24-96 hpi
How it was run: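 BALB/c mice under light isoflurane anaesthesia were infected intranasally with 4×10^5 PFU MHV-A59 in 40 μL DMEM. Test compound was started at delayed times post-infection and given every 12 h. At 5 dpi, lung and liver virus was measured by qRT-PCR and by plaque assay on L2 cells, with methyl cellulose overlay and crystal violet staining. Lungs were scored 0–4 for edema, mononuclear and PMN infiltration and hemorrhage; livers were blindly Ishak-scored. Serum ALT/AST measured by kit.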

[12] = test system: MHV-A59; test: Time-of-addition of ATV006 in MHV-A59-infected cells, viral load; assay type: cell-based, mouse hepatitis virus; conditions: ATV006 administered 48 h after the viral infection; MOI = 0.0001
[13] = rats; cited from earlier work
[14] = cynomolgus monkeys; cited from earlier work
[15] = […], remdesivir 20 mg/kg intraperitoneal once daily
[16] = […], GS-441524 50 mg/kg oral once daily
[17] = ATV006 500 mg/kg administered at 24 hpi

CCC(CC)COC(=O)[C@H](C)N[P@](=O)(OC[C@H]1O[C@@](C#N)(c2ccc3c(N)ncnn23)[C@H](O)[C@@H]1O)Oc1ccccc1 [remdesivir, reference compound]
Body weight compared with ATV006 (50 mg/kg) [1, 15]: lower than that of mice treated with ATV006 | Survival [1, 15]: prevented MHV-infected mice from dying

N#C[C@@]1(c2ccc3c(N)ncnn23)O[C@H](CO)[C@@H](O)[C@H]1O [GS-441524, reference compound]
Body weight compared with ATV006 (50 mg/kg) [1, 16]: lower than that of mice treated with ATV006 | Survival [1, 16]: prevented MHV-infected mice from dying | Serum ALT and AST (liver injury markers) [2]: significantly reduced the liver injury markers ALT and AST | MHV replication in the lung (qRT-PCR and plaque assay) [2]: only ATV006 significantly inhibited MHV replication in the lung | Virus titers in the liver (plaque assay) ([2]; GS-441524 at 25, 50 mg/kg twice daily from 12 hpi): below the detection limit of the plaque assay

CC(C)C(=O)OC[C@H]1O[C@@](C#N)(c2ccc3c(N)ncnn23)[C@H](O)[C@@H]1O [ATV006]
pEC50 [3]: 5.54 | pEC50 [4]: 5.95 | pEC50 [5]: 6.10 | pEC50 [6]: 6.58 | pEC50 [7]: 5.98 | pEC50 [8]: 5.52 | Survival ([1]; […], ATV006 2 mg/kg intragastric once daily): all died by 10 dpi | Mortality and weight loss ([1]; […], ATV006 5 to 50 mg/kg intragastric once daily): effectively prevented mortality and weight loss | Reduction of viral titers in the liver ([1]; mouse, in vivo, 2 mg/kg): approximately sixfold | Live virus in the liver (plaque assay) ([1]; mouse, in vivo, 50 mg/kg): no live virus was found in the liver | Reduction of viral titers in the liver ([1]; mouse, in vivo, 50 mg/kg): 1,000,000 fold | Inflammatory cell infiltration in the liver (histopathology) ([9]; ATV006 50 mg/kg intragastric twice daily): significant reduction in inflammatory cell infiltration | Serum ALT and AST (liver injury markers) ([9]; ATV006 50 mg/kg intragastric twice daily, 3 dpi, vs control): lower in the ATV006-treated group than in the control group | Viral titers in the liver (plaque assay) ([9]; ATV006-treated group, prophylactic, 3 dpi): below the detection limit | Expression of inflammatory cytokines in the liver ([9]; ATV006 prophylactic, 3 dpi): significant decrease in the expression of various inflammatory cytokines in the liver | Inflammatory cell infiltration in lung (histopathology) ([10]; ATV006 500 mg/kg intragastric twice daily): vehicle-treated mice had more inflammatory cell infiltration compared to mice treated with ATV006 | MHV infectious particles in the lung (plaque assay) ([10]; ATV006 50-500 mg/kg intragastric twice daily): dose-dependent decrease in the number of MHV infectious particles | Inflammatory cytokines and chemokines in the lung (Ifnβ, Cxcl10, Il6, Il1β, Ifnγ) ([10]; ATV006 prophylactic): significantly reduced the production of inflammatory cytokines and chemokines in the lung | Serum ALT and AST (liver injury markers) [2]: significantly reduced the liver injury markers ALT and AST | MHV replication in the lung (qRT-PCR and plaque assay) [2]: significantly inhibited MHV replication in the lung | MHV replication in the liver (qRT-PCR) ([2]; ATV006 2-50 mg/kg intragastric twice daily from 12 hpi): inhibited MHV replication in a dose-dependent manner | Virus titers in the liver (plaque assay) ([2]; ATV006 at 2, 10, 25, 50 mg/kg twice daily from 12 hpi): below the detection limit of the plaque assay | MHV replication in the liver (qRT-PCR) ([11]; ATV006 2 mg/kg, delayed treatment): ineffective | Liver pathology (Ishak scoring) ([11]; ATV006 10 mg/kg administered at 24, 48 and 72 hpi): significantly reduced liver piecemeal necrosis, bridging necrosis, circumscribed hepatic necrosis, and portal inflammation | Serum ALT and AST levels ([11]; ATV006 10 mg/kg, delayed treatment): alleviated liver injury | Virus titers in the liver (plaque assay) ([11]; ATV006 50 mg/kg administered as late as 96 hpi): reduced virus titers to levels undetectable by plaque assay | Viral replication in the lung (qRT-PCR) ([11]; ATV006 250 mg/kg every 12 h): significant inhibition of viral replication only when ATV006 treatment (250 mg/kg) began no later than 24 hpi | Bleeding in the lungs (hemorrhage score) [11, 17]: did not improve significantly | Lung pathology: edema, monocyte and neutrophil infiltration [11, 17]: reduced pulmonary edema and monocyte and neutrophil infiltration | Viral replication in the lung (qRT-PCR) ([11]; ATV006 500 mg/kg every 12 h): effective when started within 48 hpi | Infectious viral particles in the lungs (plaque assay) ([11]; ATV006 500 mg/kg initiated within 48 hpi): No infectious viral particles were detected | MHV replication in the liver (qRT-PCR) ([11]; ATV006 10, 25 and 50 mg/kg administered at 24 or 48 hpi): significantly inhibited MHV replication | Inhibition of MHV-A59 viral load [12]: no inhibitory effect was observed | Oral bioavailability [13]: high oral bioavailability | Oral bioavailability [14]: high oral bioavailability
